Reference: ChEMBL document CHEMBL4190234, “Design, synthesis and anticancer activity of new monastrol analogues bearing 1,3,4-oxadiazole moiety” (Eur J Med Chem, 2017)
pIC50: −log10 of the molar value.

How the values were obtained:
MOLT-4 [1] = assay: Cell cycle arrest in human MOLT4 cells assessed as accumulation of apoptotic cells in pre-G phase at 0.16 uM after 24 hrs by propidium iodide staining based flow cytometry (reference value: 0.88%); assay type: functional
In short: (§1)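 MOLT-4 cells (1×10^6) exposed 24 h to 0.160 or 0.430 μM test agent, DMSO (0.002%) control; trypsinized, washed in ice-cold PBS, fixed in ice-cold 70% ethanol ≥2 h at 4°C, washed, stained with propidium iodide DNA kit; cell cycle distribution (pre-G, G0/G1, S, G2/M) by flow cytometry.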

MOLT-4 [2] = assay: Induction of apoptosis in human MOLT4 cells assessed as increase in apoptotic cells at 0.16 uM after 24 hrs by Annexin V-FITC/propidium iodide staining based flow cytometry relative to control; assay type: functional
MOLT-4 [3] = assay: Cell cycle arrest in human MOLT4 cells assessed as accumulation at G0/G1 phase at 0.16 uM after 24 hrs by propidium iodide staining based flow cytometry (reference value: 74.22%); assay type: functional; in short: as §1
MOLT-4 [4] = assay: Cell cycle arrest in human MOLT4 cells assessed as accumulation at S phase at 0.16 uM after 24 hrs by propidium iodide staining based flow cytometry (reference value: 20.55%); assay type: functional; in short: as §1
MOLT-4 [5] = assay: Potency index, ratio of monastrol IC50 to compound IC50 for human MOLT4 cells; assay type: functional
MOLT-4 [6] = assay: Induction of apoptosis in human MOLT4 cells assessed as live cells at 0.16 uM after 24 hrs by Annexin V-FITC/propidium iodide staining based flow cytometry (reference value: 99.12%); assay type: functional
HL-60(TB) [7] = assay: Growth inhibition of human HL-60(TB) cells incubated for 24 hrs by MTT assay; assay type: functional, cell-based; conditions: HL-60, 24 h
In short: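 Cells at 1.2-1.8×10^4 cells/ml in DMEM with 10% FBS, 10 µg/ml insulin and 1% penicillin/streptomycin, plated overnight at 37°C. Serial 10-fold dilutions added to 0.01–100 µM final, medium as negative control, 24 h. MTT (5 mg/ml) added for 4 h, formazan dissolved in acid-isopropanol, A490 read. Eight separate experiments; percent viable cells used to derive IC50.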

MOLT-4 [8] = assay: Induction of apoptosis in human MOLT4 cells assessed as necrotic cells at 0.16 uM after 24 hrs by Annexin V-FITC/propidium iodide staining based flow cytometry (reference value: 0.11%); assay type: functional
MOLT-4 [9] = assay: Induction of apoptosis in human MOLT4 cells assessed as early apoptotic cells at 0.16 uM after 24 hrs by Annexin V-FITC/propidium iodide staining based flow cytometry (reference value: 0.53%); assay type: functional
MOLT-4 [10] = assay: Growth inhibition of human MOLT4 cells incubated for 24 hrs by MTT assay; assay type: functional, cell-based; conditions: MOLT-4, 24 h
MOLT-4 [11] = assay: Induction of apoptosis in human MOLT4 cells assessed as late apoptotic cells at 0.16 uM after 24 hrs by Annexin V-FITC/propidium iodide staining based flow cytometry (reference value: 0.24%); assay type: functional
MOLT-4 [12] = assay: Cell cycle arrest in human MOLT4 cells assessed as accumulation at G2/M phase at 0.16 uM after 24 hrs by propidium iodide staining based flow cytometry (reference value: 4.35%); assay type: functional; in short: as §1
HL-60(TB) [13] = assay: Cell cycle arrest in human HL-60(TB) cells assessed as accumulation at S phase at 0.112 uM after 24 hrs by propidium iodide staining based flow cytometry (reference value: 22.84%); assay type: functional
HL-60(TB) [14] = assay: Cell cycle arrest in human HL-60(TB) cells assessed as accumulation at G2/M phase at 0.112 uM after 24 hrs by propidium iodide staining based flow cytometry (reference value: 7.29%); assay type: functional
HL-60(TB) [15] = assay: Cell cycle arrest in human HL-60(TB) cells assessed as accumulation of apoptotic cells in pre-G phase at 0.112 uM after 24 hrs by propidium iodide staining based flow cytometry (reference value: 1.44%); assay type: functional
HL-60(TB) [16] = assay: Induction of apoptosis in human HL-60(TB) cells assessed as live cells at 0.112 uM after 24 hrs by Annexin V-FITC/propidium iodide staining based flow cytometry (reference value: 98.57%); assay type: functional
HL-60(TB) [17] = assay: Induction of apoptosis in human HL-60(TB) cells assessed as necrotic cells at 0.112 uM after 24 hrs by Annexin V-FITC/propidium iodide staining based flow cytometry (reference value: 0.2%); assay type: functional
HL-60(TB) [18] = assay: Induction of apoptosis in human HL-60(TB) cells assessed as early apoptotic cells at 0.112 uM after 24 hrs by Annexin V-FITC/propidium iodide staining based flow cytometry (reference value: 0.84%); assay type: functional
HL-60(TB) [19] = assay: Induction of apoptosis in human HL-60(TB) cells assessed as late apoptotic cells at 0.112 uM after 24 hrs by Annexin V-FITC/propidium iodide staining based flow cytometry (reference value: 0.39%); assay type: functional
HL-60(TB) [20] = assay: Potency index, ratio of monastrol IC50 to compound IC50 for human HL-60(TB) cells; assay type: functional
HL-60(TB) [21] = assay: Cell cycle arrest in human HL-60(TB) cells assessed as accumulation at G0/G1 phase at 0.112 uM after 24 hrs by propidium iodide staining based flow cytometry (reference value: 68.43%); assay type: functional
HL-60(TB) [22] = assay: Induction of apoptosis in human HL-60(TB) cells assessed as increase in apoptotic cells at 0.112 uM after 24 hrs by Annexin V-FITC/propidium iodide staining based flow cytometry relative to control; assay type: functional

In the case of `CCOC(=O)C1=C(C)NC(SCc2nnc(-c3ccc(Cl)cc3)o2)=NC1c1ccc(Cl)cc1Cl` (stereo not given), the Activity (MOLT-4 [1]) was 17.83%, the “fold change (FC)” value (MOLT-4 [2]) was 21 and the Activity (MOLT-4 [3]) was 38.52%. For the same compound, the Activity (MOLT-4 [4]) was 17.04%, the “Ratio IC50” value (MOLT-4 [5]) was 3 and the Activity (MOLT-4 [6]) was 82.17%. For the same compound, the pIC50 (HL-60(TB) [7]) was 6.82, the Activity (MOLT-4 [8]) was 1.46% and the Activity (MOLT-4 [9]) was 10.48%. For the same compound, the pIC50 (MOLT-4 [10]) was 7.10, the Activity (MOLT-4 [11]) was 5.89% and the Activity (MOLT-4 [12]) was 26.61%.
In the case of `CCOC(=O)C1=C(C)NC(SCc2nnc(-c3ccc(Cl)cc3)o2)=NC1c1cccc(Cl)c1` (stereo not given), the Activity (HL-60(TB) [13]) was 27.59%, the Activity (HL-60(TB) [14]) was 14.81% and the Activity (HL-60(TB) [15]) was 24.72%. The Activity (HL-60(TB) [16]) was 75.28%, the Activity (HL-60(TB) [17]) was 1.36% and the Activity (HL-60(TB) [18]) was 17.09%. For the same compound, the pIC50 (HL-60(TB) [7]) was 7.25, the Activity (HL-60(TB) [19]) was 6.67% and the “Ratio IC50” value (HL-60(TB) [20]) was 2.5. For the same compound, the Activity (HL-60(TB) [21]) was 32.88%, the pIC50 (MOLT-4 [10]) was 5.75 and the “fold change (FC)” value (HL-60(TB) [22]) was 19.3.
`CCOC(=O)C1=C(C)NC(SCc2nnc(-c3ccc(Cl)cc3)o2)=NC1c1ccc(Br)cc1` (stereo not given) was tested, and the “Ratio IC50” value (MOLT-4 [5]) was 3, the pIC50 (HL-60(TB) [7]) was 6.84 and the pIC50 (MOLT-4 [10]) was 7.07.
For `CCOC(=O)C1=C(C)NC(SCc2nnc(-c3ccc(Cl)cc3)o2)=NC1c1ccc(Cl)cc1` (stereo not given), the pIC50 (HL-60(TB) [7]) was 6.99, the “Ratio IC50” value (HL-60(TB) [20]) was 1.5 and the pIC50 (MOLT-4 [10]) was 6.21.
